Compound activity deposited in PubChem BioAssay by The Scripps Research Institute Molecular Screening Center.
M4 ag – agonists of human muscarinic M4 receptor (CHRM4); P08173; CHO-K1 hM4/Gqi5, Fluo-8 calcium fluorescence; vehicle 0%, full acetylcholine response 100%; activation, % at 3 µM; hit rate 0.14% among 360,000; AID 624127;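 active means activation above the run mean over all test wells plus 3 SD, cut at about 32% in these data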;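 further: peak over basal fluorescence ratio per well then scaled between controls; 0% = DMSO wells and 100% = acetylcholine at EC100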
Target sequence (P08173 whole entry, looked up): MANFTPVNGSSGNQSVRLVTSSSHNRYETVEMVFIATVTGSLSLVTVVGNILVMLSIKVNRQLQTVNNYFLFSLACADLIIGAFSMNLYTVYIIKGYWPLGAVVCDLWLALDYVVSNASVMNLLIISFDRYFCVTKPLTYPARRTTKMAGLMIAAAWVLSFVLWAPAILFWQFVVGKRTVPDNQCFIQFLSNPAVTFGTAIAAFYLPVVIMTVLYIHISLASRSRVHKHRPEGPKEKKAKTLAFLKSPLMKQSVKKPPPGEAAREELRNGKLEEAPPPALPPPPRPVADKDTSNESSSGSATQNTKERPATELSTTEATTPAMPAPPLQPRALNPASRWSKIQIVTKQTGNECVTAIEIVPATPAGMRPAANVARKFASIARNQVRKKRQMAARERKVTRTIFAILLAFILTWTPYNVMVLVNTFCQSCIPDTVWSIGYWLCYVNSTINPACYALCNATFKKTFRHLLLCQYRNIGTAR
CHRM5 PAM – positive allosteric modulators of human muscarinic M5 receptor | P08912 | AID 624038 | CHO-K1 hM5, Fluo-8 calcium, ACh EC20 PAM; 0% = ACh EC20, 100% = ACh EC100 | hit rate 0.3% among 360,000 | activation, % at 3 µM;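 active means activation above the run cutoff, the mean activation of all test compounds plus 3 SD, cut at about 18% in these data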
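Measured by: Fluo-8 calcium fluorescence; material: human M5 receptor in CHO-K1 cells; schedule: Post-acetylcholine fluorescence recording 140 s; benchmarks: low control EC20 acetylcholine (0%), high control EC100 acetylcholine (100%); read-out: Max/basal fluorescence ratio as % of EC20–EC100 ACh window; compound: single dose, 3 µM nominal final test concentration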
M5 ag – agonists of human muscarinic M5 receptor (CHRM5); hit rate 0.19% among 360,000; CHO-K1 hM5 cells, Fluo-8 calcium fluorescence; 0% DMSO wells, 100% maximal acetylcholine response; activation, % at 3 µM; P08912; AID 624037;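 active means activation above the run's mean over test compounds plus 3 SD, cut at about 23% in these data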;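 further: signal is peak over basal fluorescence ratio across the kinetic read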
M4 PAM – potentiates acetylcholine response at human M4 receptor. P08173. CHO-K1 hM4/Gqi5, Fluo-8 calcium fluorescence, ACh EC20; 0% = ACh EC20, 100% = maximal ACh. activation, % at 3 µM. hit rate 0.4% among 360,000. AID 624126;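 active means activation above its plate's cutoff, the mean activation of sample wells plus 3 SD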
CHRM5 antagonist – antagonists of human muscarinic M5 receptor (CHRM5). CHO-hM5 cells, Fluo-8 calcium fluorescence, ACh EC80. hit rate 0.59% among 360,000. P08912. inhibition, % at 3 µM;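 active means inhibition above a per-plate cutoff, the mean of that plate's test compounds plus 3 SD, cut at about 27% in these data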;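 further: 0% = acetylcholine EC80 with DMSO and 100% = DMSO without agonist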
CHRM4 antagonist – antagonists of human muscarinic M4 receptor (CHRM4) | inhibition, % at 3 µM | CHO-hM4 cells, ACh EC80, Fluo-8 calcium fluorescence | hit rate 0.73% among 360,000 | P08173 | AID 624125;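 active means inhibition above its plate's cutoff, the mean inhibition of sample wells plus 3 SD, cut at about 27% in these data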;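 further: 0% = acetylcholine EC80 with DMSO and 100% = DMSO without agonist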
An asterisk follows results filed as active. A selection: hits, their analogues and other compounds. The true share with any hit is near 1.8%.

SMILES	M4 ag	CHRM5 PAM	M5 ag	M4 PAM	CHRM5 antagonist	CHRM4 antagonist
COc1ccc(NC(=O)C2CCN(S(C)(=O)=O)CC2)c(OC)c1	0	-4	0	1	-1	-1
CC(C)Oc1ccc(C(=O)Nc2c3c(nn2C(C)(C)C)CS(=O)(=O)C3)cc1	1	-7	-4	-2	21	-3
NC(=O)N/N=C/c1ccc([N+](=O)[O-])o1	1	-3	1	-2	1	0
CCOc1ccc(S(=O)(=O)N(C)CC(=O)NC2CC2)cc1	0	-3	-6	12	14	-3
O=C(Oc1ccc(N2C(=O)C3C4CCC(C4)C3C2=O)cc1)c1ccco1 (stereo not given)	2	-4	-4	1	13	1
COc1cc(C2NC(=O)NC(O)(C(F)(F)F)C2C(=O)c2cccs2)ccc1O (stereo not given)	1	-1	0	0	4	7
CCCCCc1ccc(OCCCC[n+]2cccc(C)c2)c(CCCCC)c1	1	-19	-10	-17	21	42*
O=C(Nc1ccc(S(=O)(=O)N2CCOCC2)cc1)c1cc(-c2cc(Cl)ccc2O)n[nH]1	20	-20	3	-37	29*	24
NC(Cc1ccc(F)cc1)c1csc(NC(=O)NC(c2ccccc2)c2ccccc2)n1 (stereo not given)	17	-1	2	7	3	28*
Cc1cc(S(=O)(=O)Nc2ccc(C(=O)NCCN3CCOCC3)cc2)ccc1F	0	-3	-1	7	5	-16
O=[N+]([O-])c1ccc(CN2CCC(Cc3ccccc3)CC2)cc1	-2	-8	-8	-14	5	8
CCC(O)(CCN1CCCCC1)c1ccccc1 (stereo not given)	0	-23	-10	-13	23	33*
O=S1(=O)CC(N2CCN(CCO)CC2)CN1Cc1cn(Cc2cccc(C(F)(F)F)c2)nn1 (stereo not given)	1	1	1	-1	0	7
CC(C)N1CSC(=S)N(Cc2ccccc2)C1	1	18*	5	11	-16	-5
Nn1c(SCc2cccc(Br)c2)nnc1-c1cccnc1	1	19*	-6	11	-10	-11
Cc1nc2ccccn2c1C(=O)NNS(=O)(=O)c1ccc(C(C)(C)C)cc1	13	-17	6	-1	28*	9
N#Cc1ccc(-c2ccc(F)cc2)nc1Oc1ccc(Cl)c(Cl)c1	1	1	-3	33*	2	-2
CCOc1ccc(NC(=O)CN(C)C(=O)c2c(-c3ccccc3)noc2C)cc1OCC	3	-7	2	4	1	0
O=C(NCc1ccc2c(c1)OCO2)c1nnc(Cc2ccc(F)cc2)o1	2	-5	0	9	-3	-5
Cc1sc2nc(CN3CCOCC3)nc(N3CCC(C(N)=O)CC3)c2c1C	4	-14	1	21*	4	2
O=C1C(c2c(O)[nH]c3ccccc23)=Nc2ccccc21	3	0	1	0	-3	-13
O=C(NC(Nc1nc2ccc([N+](=O)[O-])cc2s1)(C(F)(F)F)C(F)(F)F)c1cccnc1	14	-15	9	-7	26	8
CC(C)Cc1ccc(C(C)C(=O)Nc2ccc(O)cc2)cc1 (stereo not given)	79*	-6	44*	-20	27*	34*
Cc1nc2nc(SCC(=O)NCCCN3CCCCC3)nn2c(C)c1Cc1ccccc1	1	-4	-6	-14	14	4
CN1CCN(C2Cc3ccccc3Sc3ccc(Cl)cc32)CC1 (stereo not given)	6	-18	0	-19	54*	52*
SMILES	M4 ag	CHRM5 PAM	M5 ag	M4 PAM	CHRM5 antagonist	CHRM4 antagonist
CCOP(=O)(OCC)C(Nc1ccccc1)c1cccnc1 (stereo not given)	1	2	1	-2	-1	-12
CN(C)c1c(F)cc(C(=O)NCc2ccccc2)cc1F	1	-1	-2	6	7	-6
Cc1n[nH]c(C)c1Cc1c(F)cccc1Cl	4	28*	-10	2	26	-2
C[C@H](CO)N1C[C@H](C)[C@H](CN(C)S(=O)(=O)c2ccccc2)Oc2ccc(NC(=O)NC3CCCCC3)cc2CC1=O	0	-2	-3	-17	14	99*
O=C(Nc1ccccc1C(F)(F)F)N1CCN(C(c2ccccc2)c2ccccc2)CC1	0	-18	-8	-27	30*	35*
COc1ccc(OC)c2c1C(=O)C(Cl)=C(Cl)C2=O	0	-1	0	-8	23	61*
CCOC(=O)c1c(C)[nH]c(C(=O)CN2C(=O)NC(C)(c3ccc(C)cc3)C2=O)c1C (stereo not given)	21	2	27*	9	5	-3
COc1ccc2nc3ccccc3nc2c1NC(=O)c1ccccc1Cl	7	-14	0	-10	28*	3
Cc1ccc(-c2nn(CCC(=O)O)cc2/C=C\C(=O)c2ccc(Br)cc2)cc1	1	23*	-3	19*	-1	-16
CN1CCN(C(=O)C2=C[C@@H](c3coc4ccccc4c3=O)C[C@@H](OCCCCO)O2)CC1	2	-9	-1	24*	-3	3
CC(C)N(C(=O)CSc1nc2c([nH]1)c(=O)n(C)c(=O)n2C)c1ccccc1	1	1	1	17*	-1	-16
O=C(c1ccccc1)N1CCN(C(=O)c2ccc3c(c2)OCCO3)CC1	0	5	3	-5	7	7
S=C(Nc1cccc(Cl)c1Cl)NC1CCN(Cc2ccccc2)CC1	9	5	-1	0	-2	9
COc1ccc(C(=O)NNC(=S)NC(=O)c2ccc(F)cc2)cc1Br	93*	-28	68*	-19	2	15
CC1(C(=O)Nc2ccc(F)cc2F)CCN1C(=O)CCC1CCCC1 (stereo not given)	-1	-2	-1	-2	9	-6
COc1ccc(N2CCN(C(=O)CN3CCN(C(c4ccccc4)c4ccccc4)CC3)CC2)cc1	0	-13	-9	-15	4	28*
O=C(CSC1=Nc2ccccc2C2CC=NN12)Nc1ccc2c(c1)OCO2 (stereo not given)	0	0	1	-7	9	10
CC(C(=O)NC(=O)NC1CCCCC1)N1CCN(C(c2ccccc2)c2ccccc2)CC1 (stereo not given)	-1	-8	-4	-27	8	37*
